T1: Monocarboxylate transporter 4 (Homo sapiens, UniProt O15427)
T1 sequence (O15427 whole entry): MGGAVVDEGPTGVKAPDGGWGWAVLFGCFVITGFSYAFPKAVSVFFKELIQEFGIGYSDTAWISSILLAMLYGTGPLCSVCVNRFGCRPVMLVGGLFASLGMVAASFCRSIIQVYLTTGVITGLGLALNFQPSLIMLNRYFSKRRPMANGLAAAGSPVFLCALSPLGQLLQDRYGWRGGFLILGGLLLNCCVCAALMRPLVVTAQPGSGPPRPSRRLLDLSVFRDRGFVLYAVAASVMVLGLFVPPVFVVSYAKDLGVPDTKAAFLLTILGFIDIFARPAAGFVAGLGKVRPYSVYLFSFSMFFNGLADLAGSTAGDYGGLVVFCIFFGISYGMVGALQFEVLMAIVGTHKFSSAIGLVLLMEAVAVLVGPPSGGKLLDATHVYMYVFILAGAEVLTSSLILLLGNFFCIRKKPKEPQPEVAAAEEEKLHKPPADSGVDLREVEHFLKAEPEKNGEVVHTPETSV

T2: Monocarboxylate transporter 4 (Homo sapiens) (UniProt O15427)
T2 sequence (whole entry): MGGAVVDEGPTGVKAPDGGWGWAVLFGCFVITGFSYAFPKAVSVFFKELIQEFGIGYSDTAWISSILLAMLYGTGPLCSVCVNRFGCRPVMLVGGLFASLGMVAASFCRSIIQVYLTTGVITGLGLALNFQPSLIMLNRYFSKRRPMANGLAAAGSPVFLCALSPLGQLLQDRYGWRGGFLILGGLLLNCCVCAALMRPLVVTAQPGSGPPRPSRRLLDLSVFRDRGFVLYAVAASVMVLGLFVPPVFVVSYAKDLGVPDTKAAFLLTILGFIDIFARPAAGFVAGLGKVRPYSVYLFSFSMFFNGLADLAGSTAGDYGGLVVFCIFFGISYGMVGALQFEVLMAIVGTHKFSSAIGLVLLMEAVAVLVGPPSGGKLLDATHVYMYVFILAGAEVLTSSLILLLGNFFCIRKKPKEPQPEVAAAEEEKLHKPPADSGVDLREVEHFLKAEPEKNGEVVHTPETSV


Assays:
[1] = biological target: T1, Monocarboxylate transporter 4; test: TP_TRANSPORTER: inhibition of L-Lactate uptake (L-Lactate:30mM) in Xenopus laevis oocytes; type: functional, cell-based, Oocyte
Method in brief: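 Human MCT4 cRNA (12 ng) injected into collagenase-treated stage V–VI oocytes, cultured 48–72 h at 18°C. Oocytes loaded with 5 μM BCECF-AM, 30 min, room temperature. Single oocyte superfused in uptake buffer pH 7.4 (NaCl isosmotically replaced). Inhibitor added simultaneously with 30 mM L-lactate at increasing concentrations. Initial acidification rate from first-order fit, as % of uninhibited rate. K0.5 from non-competitive fit, n=4–5 oocytes.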

[2] = biological target: T2, Monocarboxylate transporter 4 (Homo sapiens); test: (§1) TP_TRANSPORTER: uptake in Xenopus laevis oocytes; type: functional, cell-based; conditions: Oocyte
Method in brief: (§2)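 Stage V–VI oocytes were injected with 12 ng MCT4 or MCT1 cRNA and kept in Barth's medium at 18°C. They were assayed 48–72 h later after loading with 5 μM BCECF-AM (30 min, room temperature, pH 7.4 buffer). Single oocytes were superfused with monocarboxylate Na salt (isosmotic NaCl replacement). Initial acidification rate came from a first-order fit, normalised to L-lactate on the same oocyte, then Michaelis–Menten regression.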

[3] = substrate: CCC(=O)C(=O)O; test: as §1; type: functional, cell-based; conditions: Oocyte; method in brief: as §2
[4] = substrate: CC(O)C(=O)[O-].[Na+]; test: as §1; type: functional, cell-based; conditions: Oocyte; method in brief: as §2
[5] = substrate: COC(=O)[C@H](C)Cl; test: as §1; type: functional, cell-based; conditions: Oocyte; method in brief: as §2
[6] = substrate: CC(C)CC(=O)C(=O)O; test: as §1; type: functional, cell-based; conditions: Oocyte; method in brief: as §2
[7] = substrate: O=C(O)CCCl; test: as §1; type: functional, cell-based; conditions: Oocyte; method in brief: as §2
[8] = substrate: CCC(O)C(=O)O; test: as §1; type: functional, cell-based; conditions: Oocyte; method in brief: as §2

Row | Molecule | IC50 [1] [µM] | Activity [2] | other results
1 | O=C(CCc1ccc(O)cc1)c1c(O)cc(O)cc1O [PHLORETIN] | 41 |  | 
2 | CC(C)Cn1c(=O)n(C)c(=O)c2[nH]cnc21 [ISOBUTYLMETHYLXANTHINE] | 970 |  | 
3 | O=CC(=O)O |  | is not a substrate [-] | 
4 | O=C(O)CCCO |  | is not a substrate [-] | 
5 | O=C(O)C(=O)Cc1ccccc1 |  | is not a substrate [-] | 
6 | NC(=O)C(=O)O |  | is not a substrate [-] | 
7 | p-Chloromercuribenzenesulfonate |  |  | IC50 ([1]; oocyte): 21 µM
8 | O=C(O)c1cc([N+](=O)[O-])ccc1NCCCc1ccccc1 [5-NITRO-2-PHENYLPROPYLAMINOBENZOIC ACID [NPPB]] | 240 |  | 
9 | N#C/C(=C\c1ccc(O)cc1)C(=O)O [alpha-CYANO-4-HYDROXYCINNAMIC ACID] | 991 |  | 
10 | O=C[O-].[Na+] |  | is not a substrate [-] | 
11 | O=C(O)O |  | is not a substrate [-] | 
12 | Monocarboxylate transporter 4 (Homo sapiens), O15427 (protein) MGGAVVDEGPTGVKAPDGGWGWAVLFGCFVITGFSYAFPKAVSVFFKELIQEFGIGYSDTAWISSILLAMLYGTGPLCSVCVNRFGCRPVMLVGGLFASLGMVAASFCRSIIQVYLTTGVITGLGLALNFQPSLIMLNRYFSKRRPMANGLAAAGSPVFLCALSPLGQLLQDRYGWRGGFLILGGLLLNCCVCAALMRPLVVTAQPGSGPPRPSRRLLDLSVFRDRGFVLYAVAASVMVLGLFVPPVFVVSYAKDLGVPDTKAAFLLTILGFIDIFARPAAGFVAGLGKVRPYSVYLFSFSMFFNGLADLAGSTAGDYGGLVVFCIFFGISYGMVGALQFEVLMAIVGTHKFSSAIGLVLLMEAVAVLVGPPSGGKLLDATHVYMYVFILAGAEVLTSSLILLLGNFFCIRKKPKEPQPEVAAAEEEKLHKPPADSGVDLREVEHFLKAEPEKNGEVVHTPETSV |  |  | Km [3]: 57 mM; Km [4]: 28 mM; Km [5]: 46 mM; Km [6]: 95 mM; Km [7]: 51 mM; Km [8]: 56 mM
